Reference: ChEMBL document CHEMBL1155883, “5-Alkyl-6-benzyl-2-(2-oxo-2-phenylethylsulfanyl)pyrimidin-4(3H)-ones, a series of anti-HIV-1 agents of the dihydro-alkoxy-benzyl-oxopyrimidine family with peculiar structure-activity relationship profile” (J Med Chem, 2008)

What was measured:
[1] = test system: Human immunodeficiency virus 1; experiment: Resistance index, ratio of EC50 for drug-resistant HIV1 isolate with reverse transcriptase Y181C mutation to EC50 for wild type HIV1 NL4-3; type: functional
How it was run: (§1)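 Fold resistance is the EC50 against the K103N, Y181C or Y188L mutant strain divided by the EC50 against wt NL4-3. Each EC50 is from MT-4 cells infected in the presence of different drug concentrations, with viability read by MTT at day 5 postinfection.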

[2] = test system: Human immunodeficiency virus 1; experiment: Resistance index, ratio of ID50 for reverse transcriptase K103N mutant to IC50 for wild-type HIV1 sreverse transcriptase
How it was run: (§2)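 Recombinant wt and K103N, L100I or Y181I HIV-1 RT (>95% pure), 2-4 nM. RNA-dependent DNA polymerase assay on 0.5 µg poly(rA)/oligo(dT) 10:1 (0.3 µM 3'-OH ends) with 10 µM [3H]-dTTP and 8% final DMSO. Aliquots taken every 2 min. Inhibitor range 0.2-5× ID50, fitted to a noncompetitive model. Fold resistance is mutant ID50 divided by wt ID50.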

[3] = Cytotoxicity against human MT4 cells by MTT assay; type: cell-based
How it was run: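 Mock-infected MT-4 cells were exposed to a range of compound concentrations. Viability was read by MTT at day 5. CC50 is the concentration that kills 50% of uninfected cells. The top concentration was limited by compound precipitation in culture medium. Means ± SD from at least two or three experiments.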

[4] = test system: Human immunodeficiency virus 1; experiment: Resistance index, ratio of ID50 for reverse transcriptase Y181I mutant to IC50 for wild-type HIV1 reverse transcriptase; how it was run: as §2
[5] = test system: Human immunodeficiency virus type 1 reverse transcriptase (Human immunodeficiency virus 1), Q72547 [L100I]
[6] = test system: Human immunodeficiency virus 1; experiment: Antiviral activity against HIV1 isolates with reverse transcriptase Y188L mutation in human MT4 cells assessed as inhibition of virus-induced cytopathogenicity by MTT assay; type: functional, organism-based; details: Human immunodeficiency virus 1, MT4
How it was run: (§3)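 MT-4 lymphoid cells infected with HIV-1 carrying RT K103N, Y181C or Y188L, in the presence of different drug concentrations. Viable cells counted at day 5 postinfection by MTT colorimetric assay. EC50 is the concentration that inhibits 50% of the HIV-induced cytopathic effect.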

[7] = test system: Human immunodeficiency virus 1; experiment: Antiviral activity against HIV1 isolates with reverse transcriptase Y181C mutation in human MT4 cells assessed as inhibition of virus-induced cytopathogenicity by MTT assay; type: functional, organism-based; details: Human immunodeficiency virus 1, MT4; how it was run: as §3
[8] = test system: Human immunodeficiency virus type 1 reverse transcriptase (Human immunodeficiency virus 1), Q72547 [Y181I]
[9] = test system: Human immunodeficiency virus type 1 reverse transcriptase (Human immunodeficiency virus 1), Q72547 [K103N]
[10] = molecular target: Human immunodeficiency virus type 1 reverse transcriptase (Human immunodeficiency virus 1) (UniProt Q72547)
[11] = test system: Human immunodeficiency virus 1; experiment: Antiviral activity against HIV1 NL4-3 in human MT4 cells assessed as inhibition of virus-induced cytopathogenicity by MTT assay; type: functional, organism-based; details: Human immunodeficiency virus 1, NL4-3, MT4
How it was run: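 MT-4 lymphoid cells infected with wild-type HIV-1 NL4-3 in the presence of a range of compound concentrations. Viable cells were counted by MTT colorimetric read-out at day 5 post-infection. EC50 is the concentration giving 50% protection from virus-induced cytopathic effect. Means ± SD from at least two or three experiments.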

[12] = test system: Human immunodeficiency virus 1; experiment: Resistance index, ratio of ID50 for reverse transcriptase L100I mutant to IC50 for wild-type HIV1 reverse transcriptase; how it was run: as §2
[13] = Selectivity index, ratio of CC50 for human MT4 cells to EC50 for HIV1 NL4-3; type: toxicity, cell-based; details: read-out: Ratio CC50/EC50
How it was run: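 Computed as CC50/EC50. CC50 comes from MTT viability of mock-infected MT-4 cells and EC50 from MTT protection of NL4-3-infected MT-4 cells, both read at day 5.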

[14] = test system: Human immunodeficiency virus 1; experiment: Antiviral activity against HIV1 isolates with reverse transcriptase K103N mutation in human MT4 cells assessed as inhibition of virus-induced cytopathogenicity by MTT assay; type: functional, organism-based; details: Human immunodeficiency virus 1, MT4; how it was run: as §3
[15] = test system: Human immunodeficiency virus 1; experiment: Resistance index, ratio of EC50 for drug-resistant HIV1 isolate with reverse transcriptase K103N mutation to EC50 for wild type HIV1 NL4-3; type: functional; how it was run: as §1

Row | Structure (SMILES) | Ratio EC50 [1] | Ratio [2] | CC50 [3] [µM] | Ratio [4] | ID50 [5] [µM] | EC50 [6] [µM] | EC50 [7] [µM] | ID50 [8] [µM] | ID50 [9] [µM] | ID50 [10] [µM] | EC50 [11] [µM] | Ratio [12] | selectivity ratio [13] | EC50 [14] [µM] | Ratio EC50 [15]
1 | CCc1c(Cc2c(Cl)cccc2Cl)nc(SCC(=O)c2ccc(OC)cc2)[nH]c1=O | 7 | 21 | > 54 | 6 | 2.42 | > 54 | 24.1 | 0.14 | 0.48 | 0.023 | 3.3 | 105 | > 16 | > 54 | 
2 | COc1ccc(CSc2nc(Cc3c(Cl)cccc3Cl)c(C)c(=O)[nH]2)cc1 |  | 25500 | 32 | 37500 |  | > 32 |  |  |  |  |  |  | 4570 |  | 671
3 | CCc1c(Cc2c(F)cccc2F)nc(SCC(=O)c2ccccc2)[nH]c1=O | 17 | 86 | 56 | 19 | 5.4 | > 56 | 0.2 | 0.82 | 3.7 | 0.043 | 0.012 | 126 | 4670 | 1.3 | 108
4 | CCC(C)c1c(Cc2c(F)cccc2Cl)nc(SCC(=O)c2ccc(F)cc2)[nH]c1=O (centres undefined) | 51 |  | > 54 |  | 32.7 | > 54 | 0.86 | > 40 | > 40 | 0.024 | 0.017 | 1360 | > 3180 | > 54 | 
5 | Cc1c(Cc2c(F)cccc2F)nc(SCC(=O)c2ccc(F)cc2)[nH]c1=O | 14 | 29 | > 62 | 4 | 39.2 | > 62 | 0.35 | 1.71 | 12 | 0.41 | 0.025 | 96 | > 2480 | > 62 | 
6 | CC(C)c1c(Cc2c(F)cccc2F)nc(SCC(=O)c2ccccc2)[nH]c1=O | 120 | 198 | > 60 |  | 4.8 | > 60 | 0.24 | > 40 | 1.58 | 0.008 | 0.002 | 600 | > 30000 | 4.46 | 2230
7 | Cc1c(Cc2c(F)cccc2Cl)nc(SCC(=O)c2ccccc2)[nH]c1=O | 37 | 1920 | > 12 | 100 | 3.3 | > 12 | 1.68 | 1.2 | 23 | 0.012 | 0.045 | 275 | > 267 | 9.48 | 211
8 | CCc1c(Cc2c(F)cccc2Cl)nc(SCC(=O)c2ccc(F)cc2)[nH]c1=O | 386 | 50 | > 57 | 12 | 5.6 | > 57 | 1.93 | 0.38 | 1.64 | 0.033 | 0.005 | 170 | > 11400 | 4.14 | 828
9 | Cc1c(Cc2c(F)cccc2Cl)nc(SCC(=O)c2ccc(F)cc2)[nH]c1=O | 140 | 30 | > 59 | 4 | 8.8 | > 59 | 0.28 | 0.7 | 5.35 | 0.18 | 0.002 | 49 | > 29500 | 8.72 | 4360
10 | O=C(CSc1nc(Cc2c(Cl)cccc2Cl)cc(=O)[nH]1)c1ccc(F)cc1 |  | 46 | > 59 | 46 | 26.1 | > 59 | > 59 | 9.7 | 9.7 | 0.21 | 0.78 | 124 | > 76 | > 59 | 
11 | CCc1c(Cc2c(F)cccc2Cl)nc(SCC(=O)c2ccc(OC)cc2)[nH]c1=O | 42 |  | > 11 |  | 2.9 | > 11 | 0.84 | > 40 | > 40 | 0.007 | 0.02 | 414 | > 550 | 4.16 | 208
12 | CCC(C)c1c(Cc2c(F)cccc2Cl)nc(SCC(=O)c2ccc(OC)cc2)[nH]c1=O (centres undefined) |  | 84 | 40 | 1130 | 27.4 | > 40 | > 40 | 7.9 | 0.59 | 0.007 | 0.006 | 3910 | > 6670 | > 40 | 
13 | CCc1c(Cc2c(F)cccc2F)nc(SCC(=O)c2ccc(F)cc2)[nH]c1=O | 38 | 60 | > 60 | 8 | 6.9 | > 60 | 0.72 | 0.51 | 3.65 | 0.061 | 0.019 | 113 | > 3160 | 5.14 | 270
14 | COc1ccc(C(=O)CSc2nc(Cc3c(F)cccc3Cl)c(C)c(=O)[nH]2)cc1 | 8 | 150 | > 12 | 67 | 25 | > 12 | 1.57 | 1.2 | 2.7 | 0.018 | 0.2 | 1390 | > 60 | > 12 | 
15 | Cc1ccnc2c1NC(=O)c1cccnc1N2C1CC1 [NEVIRAPINE] |  | 17 | > 7 | 87 |  | > 7 | > 7 |  |  |  | 0.13 | 22 | > 54 | 4.96 | 38
16 | CC(C)c1c(Cc2c(F)cccc2F)nc(SCC(=O)c2ccc(F)cc2)[nH]c1=O | 36 | 71 | > 58 |  | 5.7 | > 58 | 0.18 | > 40 | 5.82 | 0.082 | 0.005 | 70 | > 11600 | > 58 | 
17 | O=C(CSc1nc(Cc2c(Cl)cccc2Cl)cc(=O)[nH]1)c1ccccc1 |  | 308 | > 12 | 22 | 11 | > 12 | > 12 | 0.26 | 3.7 | 0.012 | 1.78 | 917 | > 7 | > 12 | 
18 | Cc1c(Cc2c(F)cccc2F)nc(SCC(=O)c2ccccc2)[nH]c1=O | 35 | 32 | 65 | 5 | 12.7 | > 65 | 0.52 | 1.68 | 10.4 | 0.33 | 0.015 | 38 | 4330 | 19 | 1267
